pIC50: −log10 of the molar value.
Legend:
HeLa = assay: Antiproliferative activity against human HeLa cells assessed as inhibition of cell growth after 72 hrs by MTT assay; format: functional, cell-based; conditions: for pIC50: read-out: IC50; for IC50: read-out: pIC50 (converted)
Summary of the method: (§1)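 Cell lines from the Chinese Academy of Sciences cell collection, grown in 96-well plates with a range of compound concentrations for 72 h. Viability read by MTT, with AZD9291 as positive control. IC50 values are averages of three determinations per the methods section; table footnotes state an average of two separate determinations.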

A549 [1] = assay: Antiproliferative activity against human A549 cells assessed as inhibition of cell growth after 72 hrs by MTT assay; format: functional, cell-based; conditions: A549, 72 h; summary of the method: as §1
[2] = biological target: Epidermal growth factor receptor (Homo sapiens, UniProt P00533, L858R/T790M); assay: Inhibition of EGFR T790M/L858R double mutant (unknown origin) using biotin as substrate in presence of ATP by mobility shift assay based ELISA
Chain of Epidermal growth factor receptor (Homo sapiens, UniProt P00533, L858R/T790M) (P00533 25-1210 T790M/L858R limits assumed): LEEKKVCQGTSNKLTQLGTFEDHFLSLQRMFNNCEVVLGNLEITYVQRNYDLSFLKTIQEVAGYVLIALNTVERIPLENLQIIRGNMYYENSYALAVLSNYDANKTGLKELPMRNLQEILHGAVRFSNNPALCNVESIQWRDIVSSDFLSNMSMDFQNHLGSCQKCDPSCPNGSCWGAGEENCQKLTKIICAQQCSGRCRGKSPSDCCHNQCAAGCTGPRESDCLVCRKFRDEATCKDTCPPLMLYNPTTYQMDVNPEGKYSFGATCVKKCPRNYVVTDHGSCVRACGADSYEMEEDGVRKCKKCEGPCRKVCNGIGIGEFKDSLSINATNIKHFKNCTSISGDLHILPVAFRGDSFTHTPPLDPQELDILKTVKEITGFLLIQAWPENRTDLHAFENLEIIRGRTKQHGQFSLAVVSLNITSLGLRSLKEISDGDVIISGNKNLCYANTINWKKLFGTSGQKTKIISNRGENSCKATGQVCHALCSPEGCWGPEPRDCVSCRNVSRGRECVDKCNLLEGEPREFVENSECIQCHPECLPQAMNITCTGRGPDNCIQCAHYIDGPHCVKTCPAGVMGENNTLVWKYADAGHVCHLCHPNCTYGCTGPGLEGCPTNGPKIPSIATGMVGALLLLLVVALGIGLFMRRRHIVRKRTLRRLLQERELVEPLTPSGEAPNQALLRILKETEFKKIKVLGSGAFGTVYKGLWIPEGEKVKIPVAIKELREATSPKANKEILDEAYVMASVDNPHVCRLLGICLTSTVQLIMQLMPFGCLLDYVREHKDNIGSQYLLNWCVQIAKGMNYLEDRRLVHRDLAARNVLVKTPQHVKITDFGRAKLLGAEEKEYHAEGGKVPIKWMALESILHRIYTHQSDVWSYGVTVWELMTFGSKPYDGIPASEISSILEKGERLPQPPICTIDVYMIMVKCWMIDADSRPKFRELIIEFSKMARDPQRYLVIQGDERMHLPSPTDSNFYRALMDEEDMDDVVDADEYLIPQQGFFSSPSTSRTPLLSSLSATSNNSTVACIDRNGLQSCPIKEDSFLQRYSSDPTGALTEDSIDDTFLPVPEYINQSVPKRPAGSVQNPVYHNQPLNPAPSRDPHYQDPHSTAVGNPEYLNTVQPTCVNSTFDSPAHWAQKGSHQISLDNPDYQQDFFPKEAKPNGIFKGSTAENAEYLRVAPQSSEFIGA

[3] = biological target: Epidermal growth factor receptor (Homo sapiens, UniProt P00533); assay: Inhibition of wildtype EGFR (unknown origin) using biotin as substrate in presence of ATP by mobility shift assay based ELISA
Chain of Epidermal growth factor receptor (Homo sapiens, UniProt P00533) (P00533 whole entry): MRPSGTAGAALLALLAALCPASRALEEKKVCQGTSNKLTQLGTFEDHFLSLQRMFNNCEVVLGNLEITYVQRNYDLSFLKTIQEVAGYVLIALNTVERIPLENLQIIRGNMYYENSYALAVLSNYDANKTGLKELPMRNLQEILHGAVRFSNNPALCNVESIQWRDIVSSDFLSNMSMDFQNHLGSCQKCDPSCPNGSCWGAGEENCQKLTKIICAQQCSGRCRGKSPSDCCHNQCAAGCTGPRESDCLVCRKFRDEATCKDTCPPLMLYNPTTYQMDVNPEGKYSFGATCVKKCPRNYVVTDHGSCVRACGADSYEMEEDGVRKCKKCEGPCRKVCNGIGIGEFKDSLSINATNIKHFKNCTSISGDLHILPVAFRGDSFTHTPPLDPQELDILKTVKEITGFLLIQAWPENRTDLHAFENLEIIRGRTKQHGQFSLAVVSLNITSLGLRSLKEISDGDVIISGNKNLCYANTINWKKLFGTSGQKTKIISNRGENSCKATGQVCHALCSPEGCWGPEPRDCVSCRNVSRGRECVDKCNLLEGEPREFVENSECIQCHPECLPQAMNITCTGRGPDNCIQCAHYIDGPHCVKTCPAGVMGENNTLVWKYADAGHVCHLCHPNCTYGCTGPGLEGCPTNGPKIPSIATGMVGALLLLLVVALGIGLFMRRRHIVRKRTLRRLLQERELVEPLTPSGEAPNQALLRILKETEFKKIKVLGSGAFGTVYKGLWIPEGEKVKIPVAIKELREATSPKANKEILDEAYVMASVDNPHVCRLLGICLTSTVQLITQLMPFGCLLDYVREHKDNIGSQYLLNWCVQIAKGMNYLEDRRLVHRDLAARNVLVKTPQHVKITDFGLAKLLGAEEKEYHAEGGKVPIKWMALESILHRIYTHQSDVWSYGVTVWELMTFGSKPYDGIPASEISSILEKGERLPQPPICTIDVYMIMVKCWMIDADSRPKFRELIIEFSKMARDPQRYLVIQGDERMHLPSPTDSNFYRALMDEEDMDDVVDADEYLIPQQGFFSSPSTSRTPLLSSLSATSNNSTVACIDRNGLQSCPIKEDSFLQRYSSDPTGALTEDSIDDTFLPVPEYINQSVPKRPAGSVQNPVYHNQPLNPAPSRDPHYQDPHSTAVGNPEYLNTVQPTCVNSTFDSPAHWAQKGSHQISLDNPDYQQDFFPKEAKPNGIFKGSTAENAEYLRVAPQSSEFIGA

NCI-H1975 [4] = assay: Antiproliferative activity human NCI-H1975 cells harboring EGFR T790M/L858R double mutant assessed as inhibition of cell growth at 10 uM after 72 hrs by MTT assay relative to control; format: functional; conditions: NCI-H1975, 72 h
Summary of the method: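 H1975 cells exposed to compound at a single 10 uM concentration. Growth inhibition rate read by MTT after 72 h in 96-well plates, with AZD9291 as positive control. Values are an average of two separate determinations.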

NCI-H1975 [5] = assay: Antiproliferative activity against human NCI-H1975 cells harboring EGFR T790M/L858R double mutant assessed as inhibition of cell growth after 72 hrs by MTT assay; format: functional, cell-based; conditions: NCI-H1975, 72 h; summary of the method: as §1
Homo sapiens = organism: Homo sapiens; assay: Selectivity ratio of IC50 for wildtype EGFR (unknown origin) to IC50 for EGFR T790M/L858R double mutant (unknown origin) by mobility shift assay based ELISA
A549 [6] = assay: Cell cycle arrest in human A549 cells assessed as accumulation at G0/G1 phase at 0.716 uM after 24 hrs by propidium iodide staining based FACSCalibur flow cytometry analysis (reference value: 74.31 %); format: functional
Summary of the method: (§2)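 A549 cells seeded in 6-well plates for 24 h, then treated for 24 h; vehicle was 0.1% DMSO. Cells were harvested as single-cell suspensions, fixed in 70% ice-cold ethanol for 12 h, and stained with propidium iodide. DNA content was measured by flow cytometry. AZD9291 at 0.462 uM was included as reference.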

A549 [7] = assay: Induction of apoptosis in human A549 cells assessed as viable cells at 0.716 uM after 24 hrs by AnnexinV-FITC/propidium iodide staining based FACSCalibur flow cytometry analysis (reference value: 94.42 %); format: functional; conditions: A549, 24 h, read-out: Activity
A549 [8] = assay: Cell cycle arrest in human A549 cells assessed as accumulation at S phase at 0.716 uM after 24 hrs by propidium iodide staining based FACSCalibur flow cytometry analysis (reference value: 22.24 %); format: functional; summary of the method: as §2
A549 [9] = assay: Induction of apoptosis in human A549 cells assessed as late apoptotic cells at 0.716 uM after 24 hrs by AnnexinV-FITC/propidium iodide staining based FACSCalibur flow cytometry analysis (reference value: 1.74 %); format: functional
A549 [10] = assay: Induction of apoptosis in human A549 cells assessed as early apoptotic cells at 0.716 uM after 24 hrs by AnnexinV-FITC/propidium iodide staining based FACSCalibur flow cytometry analysis (reference value: 3.51 %); format: functional
A549 [11] = assay: Induction of apoptosis in human A549 cells assessed as necrotic cells at 0.716 uM after 24 hrs by AnnexinV-FITC/propidium iodide staining based FACSCalibur flow cytometry analysis (reference value: 0.33 %); format: functional
A549 [12] = assay: Cell cycle arrest in human A549 cells assessed as accumulation at G2/M phase at 0.716 uM after 24 hrs by propidium iodide staining based FACSCalibur flow cytometry analysis (reference value: 3.45 %); format: functional; summary of the method: as §2

Structure (SMILES): C/C=C\C(=O)Nc1cc(Nc2nc3c(c(-c4cn(C)c5ccccc45)n2)CSCC3)c(OC)cc1N(C)CCN(C)C
- pIC50 (HeLa): 5.78
- IC50 (HeLa): 1650 nM
- pIC50 (A549 [1]): 5.16

Structure (SMILES): C=CC(=O)Nc1cc(Nc2nc3c(c(-c4cn(C)c5ccc(F)cc45)n2)CSCC3)c(OC)cc1N(C)CCN(C)C
- pIC50 (HeLa): 6.14
- IC50 (HeLa): 728 nM
- pIC50 (A549 [1]): 5.34

Structure (SMILES): CCC/C=C\C(=O)Nc1cc(Nc2nc3c(c(-c4cn(C)c5ccc(F)cc45)n2)CSCC3)c(OC)cc1N(C)CCN(C)C
- pIC50 (HeLa): 6.02
- IC50 (HeLa): 966 nM
- pIC50 (A549 [1]): 5.29

Structure (SMILES): C=CC(=O)Nc1cc(Nc2nc3c(c(-c4cn(C)c5ccccc45)n2)CS(=O)(=O)CC3)c(OC)cc1N(C)CCN(C)C
- pIC50 (HeLa): 6.94
- IC50 (HeLa): 115 nM
- pIC50 (A549 [1]): 5.06

Structure (SMILES): COc1cc(N(C)CCN(C)C)c(NC(=O)C=C(C)C)cc1Nc1nc2c(c(-c3cn(C)c4ccc(F)cc34)n1)CS(=O)(=O)CC2
- pIC50 (HeLa): 5.23
- IC50 (HeLa): 5920 nM
- pIC50 (A549 [1]): 5.67
- pIC50 [2]: < 5.70
- pIC50 [3]: 6.70

Structure (SMILES): COc1cc(N(C)CCN(C)C)c(NC(=O)/C=C\C(C)C)cc1Nc1nc2c(c(-c3cn(C)c4ccc(F)cc34)n1)CS(=O)(=O)CC2
- pIC50 (HeLa): 6.58
- IC50 (HeLa): 261 nM
- pIC50 (A549 [1]): 5.43
- inhibition at 10 µM (NCI-H1975 [4]): 99.4%

Structure (SMILES): C=C(Cl)C(=O)Nc1cc(Nc2nc3c(c(-c4cn(C)c5ccccc45)n2)CS(=O)(=O)CC3)c(OC)cc1N(C)CCN(C)C
- pIC50 (HeLa): 6.69
- IC50 (HeLa): 205 nM
- pIC50 (A549 [1]): 6.06
- pIC50 [2]: 6.00
- pIC50 (NCI-H1975 [5]): 5.37
- inhibition at 10 µM (NCI-H1975 [4]): 99%
- pIC50 [3]: 6.98
- Ratio IC50 (Homo sapiens): 1.1

Structure (SMILES): COc1cc(N(C)CCN(C)C)c(NC(=O)C=C(C)C)cc1Nc1nc2c(c(-c3cn(C)c4ccccc34)n1)CSCC2
- pIC50 (HeLa): 5.63
- IC50 (HeLa): 2360 nM
- pIC50 (A549 [1]): 6.23

Structure (SMILES): C=CC(=O)Nc1cc(Nc2nc3c(c(-c4cn(C)c5ccccc45)n2)CSCC3)c(OC)cc1N(C)CCN(C)C
- pIC50 (HeLa): 5.89
- IC50 (HeLa): 1300 nM
- pIC50 (A549 [1]): 6.30
- pIC50 [2]: 7.46
- inhibition at 10 µM (NCI-H1975 [4]): 55.6%
- pIC50 [3]: 6.29
- Ratio IC50 (Homo sapiens): 14.6

Structure (SMILES): CCC/C=C\C(=O)Nc1cc(Nc2nc3c(c(-c4cn(C)c5ccc(F)cc45)n2)CS(=O)(=O)CC3)c(OC)cc1N(C)CCN(C)C
- pIC50 (HeLa): 5.63
- IC50 (HeLa): 2330 nM
- pIC50 (A549 [1]): 5.12

Structure (SMILES): C=C(Cl)C(=O)Nc1cc(Nc2nc3c(c(-c4cn(C)c5ccccc45)n2)CSCC3)c(OC)cc1N(C)CCN(C)C
- pIC50 (HeLa): 6.00
- IC50 (HeLa): 1000 nM
- Activity (A549 [6]): 60.51%
- pIC50 (A549 [1]): 6.15
- pIC50 [2]: 7.51
- viability at 0.716 µM (A549 [7]): 85.9%
- Activity (A549 [8]): 27.14%
- Activity (A549 [9]): 5.99%
- pIC50 (NCI-H1975 [5]): 5.38
- Activity (A549 [10]): 7.56%
- inhibition at 10 µM (NCI-H1975 [4]): 99.6%
- Activity (A549 [11]): 0.6%
- pIC50 [3]: 6.24
- Ratio IC50 (Homo sapiens): 18.4
- Activity (A549 [12]): 12.35%

Structure (SMILES): C=CC(=O)Nc1cc(Nc2nc3c(c(-c4cn(C)c5ccc(F)cc45)n2)CS(=O)(=O)CC3)c(OC)cc1N(C)CCN(C)C
- pIC50 (HeLa): 6.76
- IC50 (HeLa): 175 nM
- pIC50 (A549 [1]): 5.33

Structure (SMILES): C/C=C\C(=O)Nc1cc(Nc2nc3c(c(-c4cn(C)c5ccc(F)cc45)n2)CSCC3)c(OC)cc1N(C)CCN(C)C
- pIC50 (HeLa): 6.56
- IC50 (HeLa): 275 nM
- pIC50 (A549 [1]): 5.27

Structure (SMILES): CCC/C=C\C(=O)Nc1cc(Nc2nc3c(c(-c4cn(C)c5ccccc45)n2)CSCC3)c(OC)cc1N(C)CCN(C)C
- pIC50 (HeLa): 6.19
- IC50 (HeLa): 652 nM
- pIC50 (A549 [1]): 6.24

Structure (SMILES): COc1cc(N(C)CCN(C)C)c(NC(=O)/C=C\C(C)C)cc1Nc1nc2c(c(-c3cn(C)c4ccccc34)n1)CS(=O)(=O)CC2
- pIC50 (HeLa): 5.53
- IC50 (HeLa): 2960 nM
- pIC50 (A549 [1]): 7.42

— ChEMBL document CHEMBL4312015, “Design, synthesis and 3D-QSAR analysis of novel thiopyranopyrimidine derivatives as potential antitumor agents inhibiting A549 and Hela cancer cells” (Eur J Med Chem, 2020)
